Nine compounds from ChEMBL document CHEMBL1759978, “Synthesis and biological evaluation of fatty acyl ester derivatives of 2',3'-didehydro-2',3'-dideoxythymidine” (Bioorg Med Chem Lett, 2011) can be followed below.

Activity calls are given as the source filed them. The calls are words filed in the database; no cut-off is given here.

The test system of series [1] is Human immunodeficiency virus 1. Kind of series: Antiviral activity against Human immunodeficiency virus 1 infected in human CEM-SS cells assessed as inhibition of viral replication. The class given is functional, organism-based. The note with it: Human immunodeficiency virus 1, CEM-SS.
Series [2] concerns CCRF-CEM. Kind of series: Cellular uptake in human CCRF-CEM cells at 10 uM after 1 hr by real time fluorescence microscopy. The class given is ADME, cell-based. The gist of the method: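 Live CCRF-CEM cells were incubated 1 h with 10 of the fluorescein-labelled conjugates, with DMSO and free 5(6)-carboxyfluorescein as controls, then imaged by fluorescence light microscopy.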

Series [3] is filed under the species Homo sapiens. Kind of series: Spermicidal activity against human sperm assessed as sperm tail response at 1 mg/ml for 10 mins by microscopy relative to control. The format is functional.
The test system of series [4] is Human immunodeficiency virus 1. Briefly: Antiviral activity against Human immunodeficiency virus 1 3B by MAGI assay. The format is functional, organism-based.
Another series concerns HeLa. Briefly: Cytotoxicity against human HeLa P4/R5 cells by MTS assay. The format is cell-based. The note with it: read-out: EC50 (the source's name). A general note: Tetrazolium assays rely on reduction of a dye to a coloured formazan, in cell work by metabolically active cells.
The species entered for series [5] is Homo sapiens. Briefly: Spermicidal activity against human sperm assessed as immobolizing sperm treated for 10 mins by microscopy relative to control. The class given is functional.
Series [6] concerns Human immunodeficiency virus 1. Briefly: Antiviral activity against Human immunodeficiency virus 1 3B infected in human SupT1 cells by cell-associated transmission assay. The class given is functional, organism-based. The note with it: SUP-T1.
Series [7] has as its system Human immunodeficiency virus 1. Briefly: Antiviral activity against Human immunodeficiency virus 1 BAL by MAGI assay. The class given is functional, organism-based.
Series [8] deals with CCRF-CEM. Kind of series: Cellular uptake in human CCRF-CEM cells at 10 uM after 1 to 8 hrs measured after 5 mins trypsin wash off by flow cytometry relative to control. The class given is ADME, cell-based. In general terms: In flow cytometry, cells or beads pass a laser one at a time.
The test system of series [9] is CCRF-CEM. Kind of series: Cellular uptake in human CCRF-CEM cells at 10 uM after 1 to 8 hrs by flow cytometry. The format is ADME, cell-based. The gist of the method:
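CCRF-CEM T lymphoblastoid cells grown to 70% confluency, then exposed to 10 of the fluorescein-tagged conjugates for 1, 2, 4 and 8 h, with DMSO and free 5(6)-carboxyfluorescein as controls. Uptake was read by flow cytometry in the FITC channel as the mean fluorescence of 10,000 cells, in triplicate.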

In general, EC50 refers to the concentration at which the effect is half-maximal. As to `CCSCCCCCCCCCCCC(=O)O`, the EC50 in series [1] amounted to 9.4 µM.
As to `O=C(O)c1ccc2c(c1)C1(OC2=O)c2ccc(O)cc2Oc2cc(O)ccc21`, the Drug uptake result in the series with CCRF-CEM [2] is recorded as “Not Active”.
Regarding `Cc1cn([C@H]2C=C[C@@H](COC(=O)CCCCCCCCCCCN=[N+]=[N-])O2)c(=O)[nH]c1=O`, the result in the series filed under Homo sapiens [3] and in the series listed under Homo sapiens [5] was inactive. For the same compound, the EC50 in series [4] was 6.7 µM; in series [6], 22.4 µM; in series [7], 3.1 µM. Besides, the CC50 in the series with HeLa is greater than 200 µM.
Regarding `CCCCCCCCCCCCCC(=O)OC[C@@H]1C=C[C@H](n2cc(C)c(=O)[nH]c2=O)O1`, the result in the series filed under Homo sapiens [3] and in the series listed under Homo sapiens [5] was inactive. Also, the EC50 in series [4] was 78.3 µM; in series [6], greater than 230 µM; in series [7], 12.4 µM. Moreover, the CC50 in the series on HeLa was greater than 200 µM.
Consider `CCSCCCCCCCCCCCC(=O)OC[C@@H]1C=C[C@H](n2cc(C)c(=O)[nH]c2=O)O1`, for which the result in the series filed under Homo sapiens [3] and in the series listed under Homo sapiens [5] was inactive. Further, the EC50 in series [4] turned out to be 14.4 µM; in series [6], 46.5 µM; in series [7], 5.8 µM. In addition, the CC50 in the series with HeLa is greater than 200 µM.
For `Cc1cn([C@H]2C=C[C@@H](CO)O2)c(=O)[nH]c1=O` [STAVUDINE], the EC50 in series [4] was determined as 26.8 µM; in series [6], 136 µM; in series [7], 28.1 µM.
With `Cc1cn([C@H]2C=C[C@@H](COC(=O)CCCCCCCCCCCNC(=O)c3ccc(-c4c5ccc(=O)cc-5oc5cc(O)ccc45)c(C(=O)O)c3)O2)c(=O)[nH]c1=O`, the Drug uptake entry with CCRF-CEM [2], with CCRF-CEM [8] and in the series with CCRF-CEM [9] was “Active” throughout.
With `Cc1cn([C@H]2C=C[C@@H](COC(=O)CCNC(=O)c3ccc(-c4c5ccc(=O)cc-5oc5cc(O)ccc45)c(C(=O)O)c3)O2)c(=O)[nH]c1=O`, the Drug uptake result in the series with CCRF-CEM [2] and with CCRF-CEM [9] was “Not Active” throughout.
In the case of `Cc1cn([C@H]2C=C[C@@H](COC(=O)CCCCCCCCCCCBr)O2)c(=O)[nH]c1=O`, the values for the EC50 in series [4], in series [6] and in series [7] were 14.9 µM, greater than 206 µM and 2.3 µM, respectively. The CC50 in the series on HeLa is greater than 200 µM.
